Experimental data as given in ChEMBL document CHEMBL3875163, “Novel urea and bis-urea primaquine derivatives with hydroxyphenyl or halogenphenyl substituents: Synthesis and biological evaluation” (Eur J Med Chem, 2016).
≈ marks a conversion by molar mass, not a printed value.

What was measured:
Candida albicans = test: Antifungal activity against Candida albicans ATCC 90028 after 18 hrs by serial microdilution broth assay; assay type: functional; details: ATCC 90028, 18 h
Outline: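 Yeast microdilution in RPMI 1640 with glutamine plus 2% glucose, 1000 to 0.78125 µg/ml from 10 mg/ml DMSO stocks. Growth read with XTT (10 mg/ml) mixed 7:1 with menadione (1 mg/ml in acetone), absorbance at 540 nm. MIC taken as lowest concentration giving 50% growth inhibition versus untreated cells; tests in duplicate.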

Staphylococcus aureus [1] = test: Antibacterial activity against Staphylococcus aureus ATCC 6538 after 18 hrs by serial microdilution broth assay; assay type: functional; details: ATCC 6538, 18 h
Outline: (§1)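 Broth microdilution MIC per EUCAST for aerobic bacteria in Mueller-Hinton broth, serial dilution 1000 to 0.78125 µg/ml from 10 mg/ml DMSO stocks. Inoculum from trypticase soy broth cultures (18 h, 37 °C), set to 0.5 McFarland in PBS pH 7.4, diluted 1:10. 18 h aerobic incubation at 35 °C in dark, then TTC 0.5 mg/ml for 3 h, HCl-isopropanol, A490. MIC = lowest concentration giving 50% inhibition versus untreated; duplicates.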

Staphylococcus aureus [2] = test: Antibacterial activity against methicillin sensitive Staphylococcus aureus ATCC 25923 after 18 hrs by serial microdilution broth assay; assay type: functional; details: ATCC 25923, 18 h
Outline: (§2)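 EUCAST-based broth microdilution in Mueller-Hinton broth. Glycerol stock cultures grown in trypticase soy broth 18 h at 37 °C; inoculum in PBS pH 7.4 at 0.5 McFarland, diluted 1:10 in broth. Compounds from DMSO stocks, 1000 to 0.78125 µg/ml; 18 h aerobic, 35 °C, dark. TTC 0.5 mg/ml added, 3 h, then HCl/isopropanol, A490. MIC = lowest concentration giving 50% inhibition vs untreated; duplicates, averaged.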

Staphylococcus aureus [3] = test: Antibacterial activity against methicillin sensitive Staphylococcus aureus ATCC 25213 after 18 hrs by serial microdilution broth assay; assay type: functional; details: ATCC 25213, 18 h; outline: as §1
Staphylococcus aureus [4] = test: Antibacterial activity against methicillin resistant Staphylococcus aureus MFBF 10682 after 18 hrs by serial microdilution broth assay; assay type: functional; details: MFBF 10682, 18 h; outline: as §2
Staphylococcus aureus [5] = test: Antibacterial activity against methicillin resistant Staphylococcus aureus MFBF 10679 after 18 hrs by serial microdilution broth assay; assay type: functional; details: MFBF 10679, 18 h; outline: as §2
Enterococcus faecalis [6] = test: Antibacterial activity against vancomycin susceptible Enterococcus faecalis ATCC 29212 after 18 hrs by serial microdilution broth assay; assay type: functional; details: ATCC 29212, 18 h; outline: as §1
Enterococcus faecalis [7] = test: Antibacterial activity against vancomycin resistant Enterococcus faecalis MFBF 11419 after 18 hrs by serial microdilution broth assay; assay type: functional; details: MFBF 11419, 18 h; outline: as §2
Bacillus pumilus = test: Antibacterial activity against Bacillus pumilus NCTC 8241 after 18 hrs by serial microdilution broth assay; assay type: functional; details: NCTC 8241, 18 h; outline: as §1
Bacillus cereus = test: Antibacterial activity against Bacillus cereus ATCC 11778 after 18 hrs by serial microdilution broth assay; assay type: functional; details: ATCC 11778, 18 h; outline: as §1
Bacillus spizizenii = test: Antibacterial activity against Bacillus subtilis ATCC 6633 after 18 hrs by serial microdilution broth assay; assay type: functional; details: ATCC 6633, 18 h; outline: as §1
Pseudomonas aeruginosa [8] = test: Antibacterial activity against Pseudomonas aeruginosa ATCC 9027 after 18 hrs by serial microdilution broth assay; assay type: functional; details: ATCC 9027, 18 h; outline: as §2
Pseudomonas aeruginosa [9] = test: Antibacterial activity against Pseudomonas aeruginosa ATCC 27853 after 18 hrs by serial microdilution broth assay; assay type: functional; details: ATCC 27853, 18 h; outline: as §1
Pseudomonas aeruginosa [10] = test: Antibacterial activity against multi-drug resistant Pseudomonas aeruginosa MFBF after 18 hrs by serial microdilution broth assay; assay type: functional; outline: as §2
Escherichia coli = test: Antibacterial activity against Escherichia coli ATCC 10535 after 18 hrs by serial microdilution broth assay; assay type: functional; details: ATCC 10535, 18 h; outline: as §1
[11] = Growth inhibition of mouse L1210 cells after 72 hrs by MTT assay; assay type: functional, cell-based; details: L1210, 72 h
[12] = Growth inhibition of human Molt4/C8 cells after 72 hrs by MTT assay; assay type: functional, cell-based; details: MOLT-4, 72 h
[13] = Growth inhibition of human CEM cells after 72 hrs by MTT assay; assay type: functional, cell-based; details: CCRF-CEM
[14] = Growth inhibition of human HeLa cells after 72 hrs by MTT assay; assay type: functional, cell-based
[15] = Growth inhibition of human MIAPaCa2 cells after 72 hrs by MTT assay; assay type: functional, cell-based; details: MIA PaCa-2, 72 h
[16] = Growth inhibition of human NCI-H460 cells after 72 hrs by MTT assay; assay type: functional, cell-based; details: NCI-H460, 72 h
Outline: (§3)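 Modified NCI DTP protocol: cells in DMEM with 10% FBS, 2 mM glutamine, antibiotics, 37 °C, 5% CO2; seeded 1 × 10^4 to 3 × 10^4 cells/ml on day 0, exposed to five 10-fold dilutions (10^-8 to 10^-4 M) for 72 h; solvent control. MTT read-out; quadruplicate points in three experiments; IC50 by linear regression of growth percentages bracketing 50%.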

[17] = Growth inhibition of human SW620 cells after 72 hrs by MTT assay; assay type: functional, cell-based; details: SW-620, 72 h; outline: as §3
[18] = Growth inhibition of human MCF7 cells after 72 hrs by MTT assay; assay type: functional, cell-based; details: MCF7, 72 h; outline: as §3
[19] = Antioxidant activity assessed as DPPH radical scavenging activity at 100 uM after 20 mins relative to control; assay type: functional
Outline: (§4)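 Compound in DMSO added to DPPH in absolute ethanol, 0.1 mM final; absorbance at 517 nm after 20 and 60 min at room temperature. At least triplicate.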

[20] = Antioxidant activity assessed as DPPH radical scavenging activity at 100 uM after 60 mins relative to control; assay type: functional; outline: as §4
[21] = Antioxidant activity assessed as inhibition of AAPH-induced linoleic acid lipid peroxidation at 1 x 10^-4 M by UV-absorbance method relative to control; assay type: functional
Outline: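 Linoleic acid peroxidation: 16 mM sodium linoleate dispersion in 0.05 M phosphate buffer pH 7.4 at 37 °C under air, initiated by AAPH (40 mM solution); compound at 1 × 10^-4 M; oxidation followed at 234 nm. At least triplicate.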

Glycine max = test: Inhibition of soybean LOX assessed as reduction in conversion of sodium linoleate to 13-hydroperoxylinoleic acid at 1 x 10^-4 M relative to control
Outline: (§5)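 Soybean lipoxygenase incubated at room temperature with sodium linoleate (0.1 mM) and test compound (DMSO stocks); formation of 13-hydroperoxylinoleic acid read at 234 nm. Single-point screening at 1 × 10^-4 M; IC50 from several concentrations. At least triplicate.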

[22] = Hemolytic activity against human RBC at 100 ug/ml after 1 hr relative to control; assay type: ADME, cell-based, Erythrocyte; details: red blood cells (RBC), read-out: Activity
[23] = Cytotoxicity against HEK cells assessed as reduction in cell viability at 12.5 to 200 ug/ml after 24 hrs by MTT assay; assay type: toxicity, cell-based; details: human, hek293, 24 h
Outline: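 HEK 293 cells, 5 × 10^3 per well, treated next day for 24 h with compound (range within 200 to 1.5625 µg/ml). MTT 0.5 mg/ml in DMEM/10% FBS, 4 h at 37 °C, 5% CO2; formazan in DMSO, A570. Viability as percent of untreated control; triplicates, three independent experiments.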

[24] = Inhibition of soybean LOX assessed as reduction in conversion of sodium linoleate to 13-hydroperoxylinoleic acid; parameters: species or system Glycine max; outline: as §5

Row | Structure (SMILES) | MIC50 (Candida albicans) | MIC50 (Staphylococcus aureus [1]) | MIC50 (Staphylococcus aureus [2]) | MIC50 (Staphylococcus aureus [3]) | MIC50 (Staphylococcus aureus [4]) | MIC50 (Staphylococcus aureus [5]) | MIC50 (Enterococcus faecalis [6]) | MIC50 (Enterococcus faecalis [7]) | MIC50 (Bacillus pumilus) | MIC50 (Bacillus cereus) | MIC50 (Bacillus spizizenii) | MIC50 (Pseudomonas aeruginosa [8]) | MIC50 (Pseudomonas aeruginosa [9]) | MIC50 (Pseudomonas aeruginosa [10]) | MIC50 (Escherichia coli) | IC50 [11] | IC50 [12] | Activity [19] | Activity [20] | inhibition (Glycine max) | also measured
1 | C[C@@H](c1ncncc1F)[C@](O)(Cn1cncn1)c1ccc(F)cc1F [VORICONAZOLE] | 0.5 µg/mL (≈ 1.43 µM) |  |  |  |  |  |  |  |  |  |  |  |  |  |  |  |  |  |  |  | 
2 | CN(C)[C@@H]1C(O)=C(C(N)=O)C(=O)[C@@]2(O)C(O)=C3C(=O)c4c(O)cccc4[C@@](C)(O)[C@H]3C[C@@H]12 [TETRACYCLINE] |  | 0.15 µg/mL (≈ 0.338 µM) | 0.312 µg/mL (≈ 0.702 µM) | 0.156 µg/mL (≈ 0.351 µM) | 0.312 µg/mL (≈ 0.702 µM) | 0.312 µg/mL (≈ 0.702 µM) | 0.312 µg/mL (≈ 0.702 µM) | > 128 µg/mL | 0.156 µg/mL (≈ 0.351 µM) | 0.312 µg/mL (≈ 0.702 µM) | 0.312 µg/mL (≈ 0.702 µM) | 3 µg/mL (≈ 6.75 µM) | 3 µg/mL (≈ 6.75 µM) | > 128 µg/mL | 2.5 µg/mL (≈ 5.63 µM) |  |  |  |  |  | 
3 | COc1cc(NC(C)CCCNC(=O)Nc2ccc(C(F)(F)F)cc2)c2ncccc2c1 (stereo not drawn) | > 100 µg/mL | 25 µg/mL (≈ 56 µM) | 35 µg/mL (≈ 78.4 µM) | 50 µg/mL (≈ 112 µM) | > 100 µg/mL | > 100 µg/mL | > 100 µg/mL | > 100 µg/mL | > 100 µg/mL | > 100 µg/mL | > 100 µg/mL | 100 µg/mL (≈ 224 µM) | 25 µg/mL (≈ 56 µM) | 150 µg/mL (≈ 336 µM) | > 100 µg/mL | 7.4 µM | 20 µM | 38.9% | 36.4% | 22.4% | IC50 [13]: 14 µM; IC50 [14]: 8.3 µM; IC50 [15]: 8.4 µM; IC50 [16]: 24 µM; IC50 [17]: 22 µM; IC50 [18]: 1.9 µM; inhibition [21]: 67%; hemolysis at 1 h, 100 ug/ml [22]: 7.85%; Activity [23]: Non-Toxic
4 | COc1cc(NC(C)CCCNC(=O)Nc2ccc(Br)cc2)c2ncccc2c1 (stereo not drawn) | > 100 µg/mL | 50 µg/mL (≈ 109 µM) | > 100 µg/mL | > 100 µg/mL | > 100 µg/mL | > 100 µg/mL | > 100 µg/mL | > 100 µg/mL | 100 µg/mL (≈ 219 µM) | 50 µg/mL (≈ 109 µM) | 25 µg/mL (≈ 54.7 µM) | 100 µg/mL (≈ 219 µM) | 25 µg/mL (≈ 54.7 µM) | 100 µg/mL (≈ 219 µM) | > 100 µg/mL | 18 µM | 25 µM | 46.2% | 46.4% | 37.1% | IC50 [13]: 23 µM; IC50 [14]: 20 µM; IC50 [15]: 23 µM; IC50 [16]: 30 µM; IC50 [17]: 23 µM; IC50 [18]: 2.6 µM; inhibition [21]: 80.4%; hemolysis at 1 h, 100 ug/ml [22]: < 1%; Activity [23]: Non-Toxic
5 | CC(Cc1ccc(O)c(O)c1)C(C)Cc1ccc(O)c(O)c1 (stereo not drawn) [NORDIHYDROGUAIARETIC ACID] |  |  |  |  |  |  |  |  |  |  |  |  |  |  |  |  |  | 83% | 97% | 83% | IC50 [24]: 4.5 µM
6 | COc1cc(NC(C)CCCNC(=O)NNC(=O)Nc2ccc(C(F)(F)F)cc2)c2ncccc2c1 (stereo not drawn) |  |  |  |  |  |  |  |  |  |  |  |  |  |  |  | 18 µM | 24 µM | 99% | 96.1% | 55.8% | IC50 [13]: 18 µM; IC50 [14]: 15 µM; IC50 [15]: 19 µM; IC50 [16]: 12 µM; IC50 [17]: 12 µM; IC50 [18]: 0.1 µM; inhibition [21]: 75.3%; IC50 [24]: 85 µM
7 | COc1cc(NC(C)CCCN)c2ncccc2c1 (stereo not drawn) [PRIMAQUINE] | 350 µg/mL (≈ 1350 µM) | 70 µg/mL (≈ 270 µM) | 70 µg/mL (≈ 270 µM) | 70 µg/mL (≈ 270 µM) | 60 µg/mL (≈ 231 µM) | 70 µg/mL (≈ 270 µM) | > 100 µg/mL | > 100 µg/mL | 70 µg/mL (≈ 270 µM) | 70 µg/mL (≈ 270 µM) | 80 µg/mL (≈ 308 µM) | 70 µg/mL (≈ 270 µM) | 65 µg/mL (≈ 251 µM) | 70 µg/mL (≈ 270 µM) | 65 µg/mL (≈ 251 µM) |  |  |  |  |  | 
8 | COc1cc(NC(C)CCCNC(=O)NNC(=O)Nc2cccc(F)c2)c2ncccc2c1 (stereo not drawn) |  |  |  |  |  |  |  |  |  |  |  |  |  |  |  | 108 µM | ≥ 250 µM | 75.7% | 100% | 67.4% | IC50 [13]: 98 µM; IC50 [14]: > 250 µM; IC50 [15]: 69 µM; IC50 [16]: 50 µM; IC50 [17]: 9.5 µM; IC50 [18]: 0.15 µM; inhibition [21]: 58.2%; IC50 [24]: 40 µM
